Results: ChEMBL document CHEMBL2311261, “Biocatalytic synthesis, structural elucidation, antioxidant capacity and tyrosinase inhibition activity of long chain fatty acid acylated derivatives of phloridzin and isoquercitrin” (Bioorg Med Chem, 2013)

Legend:
[1] = test system: tyrosinase (Agaricus bisporus); assay: Inhibition of mushroom tyrosinase using L-DOPA substrate at 100 uM
[2] = Antioxidant activity assessed as Trolox equivalents of 1 mmol/L solution by FRAP assay; format: functional
Summary of the method: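 FRAP reagent made daily from 300 mmol l⁻¹ acetate buffer (pH 3.6), 10 mmol l⁻¹ TPTZ and 20 mmol l⁻¹ FeCl3 (10:1:1). Trolox calibration 50–1000 μmol l⁻¹. Result given as Trolox equivalents of a 1 mmol l⁻¹ solution. Run in triplicate.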

[3] = test system: Radical scavenging activity; assay: Antioxidant activity assessed as DPPH radical scavenging activity; format: functional
Summary of the method: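 Test compounds at a series of concentrations in DMSO/chloroform/methanol (1:8:4), mixed 1:1 (v/v) with 0.2 mM DPPH and incubated 30 min at 25 °C. Absorbance read at 520 nm from 0 s and every 300 s until plateau. Run in triplicate.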

[4] = test system: tyrosinase (Agaricus bisporus); assay: Inhibition of mushroom tyrosinase using L-DOPA substrate at 1000 uM
[5] = Antioxidant activity assessed as Trolox equivalents of 0.001 mmol/L solution by ORAC assay; format: functional
[6] = test system: tyrosinase (Agaricus bisporus); assay: Inhibition of mushroom tyrosinase using L-DOPA substrate at 10 uM
[7] = Antioxidant activity assessed as Trolox equivalents of 0.01 mmol/L solution by ORAC assay; format: functional

Structure (SMILES)	inhibition [1] [%]	Activity [2] [µmol/L]	IC50 [3] [µM]	inhibition [4] [%]	Activity [5] [µmol/L]	inhibition [6] [%]	Activity [7] [µmol/L]
CCCCC/C=C\C/C=C\CCCCCCCC(=O)OC[C@H]1O[C@@H](Oc2c(-c3ccc(O)c(O)c3)oc3cc(O)cc(O)c3c2=O)[C@H](O)[C@@H](O)[C@@H]1O	73.3	340	60.4	80.6	491	32.1	–
CC/C=C\C/C=C\C/C=C\CCCCCCCC(=O)OC[C@H]1O[C@@H](Oc2c(-c3ccc(O)c(O)c3)oc3cc(O)cc(O)c3c2=O)[C@H](O)[C@@H](O)[C@@H]1O	78.8	614	97.9	85.5	490	55.8	–
O=C(CCc1ccc(O)cc1)c1c(O)cc(O)cc1O[C@@H]1O[C@H](CO)[C@@H](O)[C@H](O)[C@H]1O [PHLORIZIN]	–	–	1490	–	–	–	120
CCCCCCCC/C=C\CCCCCCCC(=O)OC[C@H]1O[C@@H](Oc2c(-c3ccc(O)c(O)c3)oc3cc(O)cc(O)c3c2=O)[C@H](O)[C@@H](O)[C@@H]1O	47.5	536	38.2	62.4	265	38.9	–
CCCCCCCCCCCCCCCCCC(=O)OC[C@H]1O[C@@H](Oc2c(-c3ccc(O)c(O)c3)oc3cc(O)cc(O)c3c2=O)[C@H](O)[C@@H](O)[C@@H]1O	–	622	42	–	310	–	–
O=c1c(O[C@@H]2O[C@H](CO)[C@@H](O)[C@H](O)[C@H]2O)c(-c2ccc(O)c(O)c2)oc2cc(O)cc(O)c12 [ISOQUERCETIN]	–	1500	17.9	–	473	–	–
